The species entered for data set [1] is Homo sapiens. Put plainly: Selectivity ratio of IC50 for human full length PI3Kgamma to IC50 for human full length PI3Kdelta catalytic subunit/p85alpha. The method in brief: (§1)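 Ratio calculated from the isoform-specific PI3K IC50 values, with enzyme assays run in quadruplicate.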
Data set [2] is filed under the species Homo sapiens. Kind of data set: Selectivity ratio of IC50 for human full length PI3Kalpha catalytic subunit/p85alpha to IC50 for human full length PI3Kdelta catalytic subunit/p85alpha. A digest of the protocol:
as §1

For data set [3], the species on record is Homo sapiens. Put plainly: Selectivity ratio of IC50 for human recombinant PI3Kbeta to IC50 for human full length PI3Kdelta catalytic subunit/p85alpha. The method in brief: as §1
The target of data set [4] is PI3-kinase p110-delta/p85-alpha (Homo sapiens, UniProt O00329). Put plainly: Inhibition human full length PI3Kdelta catalytic subunit/p85alpha assessed as formation of PIP3 after 30 mins by europium labeled GRP-based TR-FRET assay. The class given is protein-complex assay.
PI3-kinase p110-delta/p85-alpha, sequence (P27986 whole entry): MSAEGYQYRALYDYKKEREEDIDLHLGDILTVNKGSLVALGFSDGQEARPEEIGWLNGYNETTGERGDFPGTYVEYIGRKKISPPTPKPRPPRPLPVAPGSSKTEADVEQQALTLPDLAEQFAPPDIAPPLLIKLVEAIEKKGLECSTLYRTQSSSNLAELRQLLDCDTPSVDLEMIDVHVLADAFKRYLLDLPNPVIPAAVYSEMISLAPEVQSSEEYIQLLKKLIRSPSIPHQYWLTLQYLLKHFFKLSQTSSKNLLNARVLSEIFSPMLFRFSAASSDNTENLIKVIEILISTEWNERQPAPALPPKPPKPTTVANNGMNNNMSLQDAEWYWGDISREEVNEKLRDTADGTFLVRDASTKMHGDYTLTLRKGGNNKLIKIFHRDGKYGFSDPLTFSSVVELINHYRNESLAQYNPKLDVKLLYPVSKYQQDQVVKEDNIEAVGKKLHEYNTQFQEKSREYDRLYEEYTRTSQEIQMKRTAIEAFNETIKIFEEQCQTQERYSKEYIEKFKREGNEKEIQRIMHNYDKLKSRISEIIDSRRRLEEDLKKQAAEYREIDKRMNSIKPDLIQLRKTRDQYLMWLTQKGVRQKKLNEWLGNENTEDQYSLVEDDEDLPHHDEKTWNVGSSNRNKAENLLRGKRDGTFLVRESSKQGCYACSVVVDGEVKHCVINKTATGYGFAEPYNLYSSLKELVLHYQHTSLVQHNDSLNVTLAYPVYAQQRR
PI3-kinase p110-delta/p85-alpha, sequence (O00329 whole entry): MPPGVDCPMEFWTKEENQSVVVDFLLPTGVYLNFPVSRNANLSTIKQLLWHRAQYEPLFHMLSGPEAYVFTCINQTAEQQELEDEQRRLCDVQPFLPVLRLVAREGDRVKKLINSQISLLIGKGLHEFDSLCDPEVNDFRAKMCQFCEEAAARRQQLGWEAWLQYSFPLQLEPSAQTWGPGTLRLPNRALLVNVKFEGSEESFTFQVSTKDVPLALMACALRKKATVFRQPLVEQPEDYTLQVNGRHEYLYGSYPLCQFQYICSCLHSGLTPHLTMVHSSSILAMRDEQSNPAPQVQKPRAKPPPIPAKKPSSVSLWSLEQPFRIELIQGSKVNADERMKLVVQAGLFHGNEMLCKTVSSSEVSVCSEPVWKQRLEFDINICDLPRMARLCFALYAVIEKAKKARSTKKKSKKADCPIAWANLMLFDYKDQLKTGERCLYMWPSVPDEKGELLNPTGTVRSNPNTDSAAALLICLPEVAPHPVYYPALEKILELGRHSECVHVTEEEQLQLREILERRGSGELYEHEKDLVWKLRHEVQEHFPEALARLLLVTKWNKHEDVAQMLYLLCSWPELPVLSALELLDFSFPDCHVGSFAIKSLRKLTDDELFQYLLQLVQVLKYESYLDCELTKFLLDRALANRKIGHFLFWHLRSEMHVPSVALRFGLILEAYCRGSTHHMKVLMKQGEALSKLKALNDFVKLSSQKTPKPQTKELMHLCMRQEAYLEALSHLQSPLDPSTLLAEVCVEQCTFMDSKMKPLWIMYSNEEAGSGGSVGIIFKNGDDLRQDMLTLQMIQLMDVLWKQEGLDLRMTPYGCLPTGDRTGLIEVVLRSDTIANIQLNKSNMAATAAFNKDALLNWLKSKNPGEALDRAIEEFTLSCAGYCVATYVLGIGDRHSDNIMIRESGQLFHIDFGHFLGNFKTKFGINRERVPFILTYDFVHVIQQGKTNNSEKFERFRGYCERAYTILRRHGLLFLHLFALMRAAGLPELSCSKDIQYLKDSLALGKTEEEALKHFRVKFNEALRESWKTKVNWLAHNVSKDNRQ
A short description of data set [5]: Clearance in human hepatocytes at 1 uM by LC/MS/MS analysis. The class given is ADME, cell-based, Hepatocyte. The method in brief:
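Human hepatocytes, incubated with and without the aldehyde oxidase inhibitor raloxifene; predicted clearance calculated from turnover.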

Regarding `C[C@H](Nc1nc(N)nc(N)c1C#N)c1nc2cccc(Cl)c2c(=O)n1-c1cc(C#N)cc(C#N)c1`, the Ratio IC50 in data set [1], in data set [2] and in data set [3] was above 68 throughout. Also, the IC50 in data set [4] came to 150 nM.

On to `C[C@H](Nc1nc(N)nc(Cl)c1C#N)c1nc2cccc(Cl)c2c(=O)n1-c1ccccc1`, for which the Ratio IC50 came to 25 in data set [1], 530 in data set [2] and 100 in data set [3]. In data set [5], the CLhep predicted at 1 µM is 13.7 mL/min/kg. Besides, in data set [4], the IC50 came out at 1 nM.

For the compound `C[C@H](Nc1nc(N)nc(N)c1Cl)c1nc2cccc(Cl)c2c(=O)n1-c1ccccc1`, the figures for the Ratio IC50 in data set [1], in data set [2] and in data set [3] were 200, 2700 and 370, respectively. In addition, in data set [5], the CLhep predicted at 1 µM was 10.8 mL/min/kg. Also, the IC50 in data set [4] was determined as 0.9 nM.

In the case of `C[C@H](Nc1nc(N)nc(N)c1C#N)c1nc2cccc(Cl)c2c(=O)n1-c1cccc(C#N)c1`, the Ratio IC50 in data set [1] came out at 90; in data set [2] it was 1700; in data set [3] it was 340. For the same compound, the IC50 in data set [4] amounted to 1.9 nM.

Consider `C[C@H](Nc1ncnc(N)c1C#Cc1ccccc1)c1nc2cccc(Cl)c2c(=O)n1-c1ccccc1`, for which the Ratio IC50 in data set [1] was 320; in data set [2], 1600; in data set [3] it was 120. In addition, the IC50 in data set [4] worked out at 0.3 nM.

Regarding `C[C@H](Nc1ccnc(N)c1C#N)c1nc2cccc(Cl)c2c(=O)n1-c1ccccc1`, the Ratio IC50 in data set [1], in data set [2] and in data set [3] was above 340 in each case. In addition, the IC50 in data set [4] is 30 nM.

`C[C@H](Nc1nc(N)nc(N)c1C#N)c1nc2ccc(F)cc2c(=O)n1-c1cc(F)cc(F)c1`: the Ratio IC50 stood at 160 in data set [1], 600 in data set [2] and 520 in data set [3]. Further, the CLhep predicted at 1 µM in data set [5] was 4.83 mL/min/kg. The IC50 in data set [4] is 4.8 nM.

For `COc1cccc(-n2c([C@H](C)Nc3nc(N)nc(N)c3C#N)nc3cccc(Cl)c3c2=O)c1`, the Ratio IC50 in data set [1] worked out at 70; in data set [2] it was 1100; in data set [3], 330. Besides, in data set [4], the IC50 came to 0.9 nM.

On to `C[C@H](Nc1nc(N)nc(N)c1C#N)c1nc2c(C#N)cccc2c(=O)n1-c1cc(F)cc(F)c1`, for which the Ratio IC50 in data set [1] stood at 800; in data set [2], 1700; in data set [3], 1200. Moreover, in data set [5], the CLhep predicted at 1 µM was 8.33 mL/min/kg. Also, the IC50 in data set [4] turned out to be 5.9 nM.

As for `COc1c(N)ncnc1N[C@@H](C)c1nc2cccc(Cl)c2c(=O)n1-c1ccccc1`, the Ratio IC50 in data set [1], in data set [2] and in data set [3] was above 251 each time. In addition, in data set [4], the IC50 came out at 39 nM.

Turning to `C[C@H](Nc1nc(N)nc(N)c1C#N)c1nc2cccc(Cl)c2c(=O)n1-c1cccc(C(F)F)c1`, the Ratio IC50 in data set [1] stood at 210; in data set [2], 1800; in data set [3] it was 190. Also, in data set [4], the IC50 was determined as 0.54 nM.

Consider `C[C@H](Nc1cc(N)ncn1)c1nc2cccc(Cl)c2c(=O)n1-c1ccccc1`, for which the Ratio IC50 in data set [1], in data set [2] and in data set [3] was above 100 each time. The IC50 in data set [4] is 99 nM.

On to `C[C@H](Nc1nc(N)nc(N)c1C#N)c1nc2cccc(Cl)c2c(=O)n1-c1cccc(C(F)(F)F)c1`, for which the Ratio IC50 in data set [1] is 57; in data set [2], 1100; in data set [3], 230. The IC50 in data set [4] worked out at 3.6 nM.

As to `C[C@H](Nc1ncncc1C#N)c1nc2cccc(Cl)c2c(=O)n1-c1ccccc1`, the Ratio IC50 amounted to 370 in data set [1], 1200 in data set [2] and 460 in data set [3]. For the same compound, the IC50 in data set [4] was 8 nM.

As for `C[C@H](Nc1ncnc(N)c1C#Cc1cn[nH]c1)c1nc2cccc(Cl)c2c(=O)n1-c1ccccc1`, the Ratio IC50 amounted to 230 in data set [1], 1500 in data set [2] and 260 in data set [3]. In addition, the IC50 in data set [4] was 0.3 nM.

`C[C@H](Nc1nc(Cl)nc(N)c1C#N)c1nc2cccc(Cl)c2c(=O)n1-c1ccccc1`: the Ratio IC50 in data set [1] was 37; in data set [2] it was 720; in data set [3] it was 180. Moreover, in data set [5], the CLhep predicted at 1 µM was 9.83 mL/min/kg. For the same compound, the IC50 in data set [4] was determined as 4.3 nM.

Consider `C[C@H](Nc1ncnc(N)c1C#Cc1cccnc1)c1nc2cccc(Cl)c2c(=O)n1-c1ccccc1`, for which the Ratio IC50 in data set [1] was 100; in data set [2], 620; in data set [3], 240. The IC50 in data set [4] was found to be 0.5 nM.

`C[C@H](Nc1ncnc(N)c1C#Cc1cnccn1)c1nc2cccc(Cl)c2c(=O)n1-c1ccccc1`: the Ratio IC50 in data set [1] was 512; in data set [2] it was 3200; in data set [3], 52. Further, in data set [4], the IC50 came to 0.4 nM.

Turning to `C[C@H](Nc1nc(N)nc(N)c1C#N)c1nc2cccc(Cl)c2c(=O)n1-c1cccc(F)c1`, the figures for the Ratio IC50 in data set [1], in data set [2] and in data set [3] were 90, 3100 and 550, respectively. The IC50 in data set [4] was 0.15 nM.

On to `Cc1nc(N)nc(N[C@@H](C)c2nc3cccc(Cl)c3c(=O)n2-c2ccccc2)c1C#N`, for which the Ratio IC50 in data set [1] came to 40; in data set [2] it was 1900; in data set [3], 100. The CLhep predicted at 1 µM in data set [5] is 17.5 mL/min/kg. Also, the IC50 in data set [4] is 0.13 nM.

Regarding `C#Cc1c(N)ncnc1N[C@@H](C)c1nc2cccc(Cl)c2c(=O)n1-c1ccccc1`, the Ratio IC50 came to 1900 in data set [1], 9700 in data set [2] and 490 in data set [3]. In addition, in data set [5], the CLhep predicted at 1 µM was 11 mL/min/kg. Further, in data set [4], the IC50 amounted to 0.1 nM.

As to `C[C@H](Nc1ccncn1)c1nc2cccc(Cl)c2c(=O)n1-c1ccccc1`, the Ratio IC50 in data set [1], in data set [2] and in data set [3] was above 6 each time. For the same compound, the IC50 in data set [4] amounted to 1700 nM.

On to `C[C@H](Nc1nc(N)nc(N)c1C#N)c1nc2cccc(Cl)c2c(=O)n1-c1cc(Cl)cc(C(F)F)c1`, for which the Ratio IC50 in data set [1] turned out to be 220; in data set [2], 850; in data set [3] it was 220. The IC50 in data set [4] was 1.5 nM.

On to `C[C@H](Nc1nc(N)ncc1C#N)c1nc2cccc(Cl)c2c(=O)n1-c1ccccc1`, for which the Ratio IC50 in data set [1] was 15; in data set [2], 530; in data set [3] it was 170. The IC50 in data set [4] came to 2.5 nM.

Regarding `C[C@H](Nc1nc(N)nc(N)c1C#N)c1nc2cccc(Cl)c2c(=O)n1-c1ccc(F)cc1`, the Ratio IC50 in data set [1] was 2; in data set [2] it was 64; in data set [3], 4. Further, the IC50 in data set [4] turned out to be 2 nM.

For `C[C@H](Nc1nc(N)nc(N)c1C#N)c1nc2cccc(Cl)c2c(=O)n1-c1cccc(CC(F)F)c1`, the Ratio IC50 in data set [1] is 120; in data set [2], 1400; in data set [3], 230. The IC50 in data set [4] came to 1.6 nM.

For the compound `C[C@H](Nc1ncnc(N)c1C#Cc1cccnn1)c1nc2cccc(Cl)c2c(=O)n1-c1ccccc1`, the Ratio IC50 in data set [1] was above 42; in data set [2], above 42; in data set [3], 30. Moreover, the IC50 in data set [4] was determined as 240 nM.

Turning to `C[C@H](Nc1nc(N)nc(N)c1C#N)c1nc2cccc(Cl)c2c(=O)n1-c1cccc(Cl)c1`, the figures for the Ratio IC50 in data set [1], in data set [2] and in data set [3] were 70, 530 and 140, respectively. In addition, the IC50 in data set [4] was 0.45 nM.

The values are drawn from ChEMBL document CHEMBL3804828, “2,4,6-Triaminopyrimidine as a Novel Hinge Binder in a Series of PI3Kδ Selective Inhibitors” (J Med Chem, 2016).
